Experimental data reported in ChEMBL document CHEMBL1250485, “Synthesis and activity of endomorphin-2 and morphiceptin analogues with proline surrogates in position 2” (Eur J Med Chem, 2010).
Where a SMILES comes first, the peptide text is derived from it. [ ]: non-standard residue; d: D form. d(β3hP) = O=C(O)C[C@H]1CCCN1; β3hP = O=C(O)C[C@@H]1CCCN1

Legend:
Format in all cases: functional, tissue-based
Mu-type opioid receptor = Mu-type opioid receptor (Cavia porcellus, UniProt P97266); assay: Agonist activity at mu opioid receptor in guinea pig ileum assessed as inhibition of electrically-stimulated muscle contraction
Outline: (§1)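 Isolated tissue bioassays used MVD for line 1 and GPI/LMMP for […]. IC50 is the mean of at least four experiments, obtained by nonlinear least-squares fitting to the Hill equation.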

[1] = target: Delta-type opioid receptor (Mus musculus, UniProt P32300); assay: Agonist activity at delta opioid receptor in mouse vas deferens assessed as inhibition of electrically-stimulated muscle contraction; outline: as §1
[2] = target: Delta-type opioid receptor (Mus musculus) (UniProt P32300); assay: Agonist activity at delta opioid receptor in mouse vas deferens assessed as inhibition of electrically-stimulated muscle contraction at 1 uM
Sequence of Delta-type opioid receptor (Mus musculus) (P32300 whole entry): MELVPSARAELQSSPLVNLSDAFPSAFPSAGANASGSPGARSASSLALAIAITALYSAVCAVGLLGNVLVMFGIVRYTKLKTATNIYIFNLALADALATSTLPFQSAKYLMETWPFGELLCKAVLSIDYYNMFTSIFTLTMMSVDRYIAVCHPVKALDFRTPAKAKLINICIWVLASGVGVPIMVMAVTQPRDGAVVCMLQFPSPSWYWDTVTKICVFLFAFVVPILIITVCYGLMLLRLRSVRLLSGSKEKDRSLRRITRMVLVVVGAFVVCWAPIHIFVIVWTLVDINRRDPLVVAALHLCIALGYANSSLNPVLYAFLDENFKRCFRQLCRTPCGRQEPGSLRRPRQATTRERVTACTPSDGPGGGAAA

Sequence of Delta-type opioid receptor (P32300 whole entry): as above
Sequence of Mu-type opioid receptor (P97266 whole entry): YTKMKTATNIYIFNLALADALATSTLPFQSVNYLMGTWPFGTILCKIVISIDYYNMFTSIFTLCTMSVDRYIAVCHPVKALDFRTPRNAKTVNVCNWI

| SMILES | IC50 (Mu-type opioid receptor) | IC50 [1] | inhibition [2] |
| --- | --- | --- | --- |
| NC(=O)[C@H]1CCCN1C(=O)[C@H](Cc1ccccc1)NC(=O)C[C@H]1CCCN1C(=O)[C@@H](N)Cc1ccc(O)cc1 (H-Y[d(β3hP)]F[dP]-NH2) | 17 nM | 96 nM | – |
| NC(=O)[C@H](Cc1ccccc1)NC(=O)[C@H](Cc1ccccc1)NS(=O)(=O)C[C@H]1CCCN1C(=O)[C@@H](N)Cc1ccc(O)cc1 | 2700 nM | – | 36% |
| NC(=O)[C@H](Cc1ccccc1)NC(=O)[C@H](Cc1ccccc1)NS(=O)(=O)C[C@@H]1CCCN1C(=O)[C@@H](N)Cc1ccc(O)cc1 | 730 nM | 1100 nM | – |
| NC(=O)[C@H](Cc1ccccc1)NC(=O)[C@H](Cc1ccccc1)NC(=O)C[C@@H]1CCCN1C(=O)[C@@H](N)Cc1ccc(O)cc1 | 260 nM | 1300 nM | – |
| NC(=O)[C@H]1CCCN1C(=O)[C@H](Cc1ccccc1)NC(=O)C[C@@H]1CCCN1C(=O)[C@@H](N)Cc1ccc(O)cc1 (H-Y[β3hP]F[dP]-NH2) | 1100 nM | – | 33.7% |
| NC(=O)[C@H](Cc1ccccc1)NC(=O)[C@H](Cc1ccccc1)NS(=O)(=O)[C@H]1CCN(C(=O)[C@@H](N)Cc2ccc(O)cc2)C1 | 260 nM | 530 nM | – |
| NC(=O)[C@H](Cc1ccccc1)NC(=O)[C@H](Cc1ccccc1)NC(=O)C[C@H]1CCCN1C(=O)[C@@H](N)Cc1ccc(O)cc1 | 420 nM | 1900 nM | – |
| NC(=O)[C@H](Cc1ccccc1)NC(=O)[C@H](Cc1ccccc1)NS(=O)(=O)[C@@H]1CCN(C(=O)[C@@H](N)Cc2ccc(O)cc2)C1 | 220 nM | 390 nM | – |
